In ChEMBL document CHEMBL1149152, “Selective, orally active gamma-aminobutyric acidA alpha5 receptor inverse agonists as cognition enhancers” (J Med Chem, 2004):

Tests used:
[1] = molecular target: T1, GABA-A receptor; alpha-3/beta-3/gamma-2 (Homo sapiens, UniProt P18507+P28472+P34903); test: Displacement of [3H]-Ro- 15-1788 from human GABA-A alpha-3-beta-3-gamma-2 receptor subunits expressed in Xenopus oocytes; type: cell-based, Oocyte
T1 sequence (P18507 whole entry): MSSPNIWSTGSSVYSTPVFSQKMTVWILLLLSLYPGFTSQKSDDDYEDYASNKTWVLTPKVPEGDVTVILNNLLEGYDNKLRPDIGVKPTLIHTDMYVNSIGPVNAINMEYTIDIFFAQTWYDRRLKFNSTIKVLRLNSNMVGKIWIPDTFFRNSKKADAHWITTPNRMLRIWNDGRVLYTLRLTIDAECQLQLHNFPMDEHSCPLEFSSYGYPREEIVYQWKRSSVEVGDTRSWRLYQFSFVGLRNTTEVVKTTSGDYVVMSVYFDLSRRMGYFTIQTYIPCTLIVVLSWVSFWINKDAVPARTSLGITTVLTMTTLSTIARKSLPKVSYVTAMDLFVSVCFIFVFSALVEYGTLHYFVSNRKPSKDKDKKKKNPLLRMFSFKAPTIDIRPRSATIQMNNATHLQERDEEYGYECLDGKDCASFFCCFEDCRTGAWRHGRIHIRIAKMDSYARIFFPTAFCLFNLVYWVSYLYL
T1 sequence (P28472 whole entry): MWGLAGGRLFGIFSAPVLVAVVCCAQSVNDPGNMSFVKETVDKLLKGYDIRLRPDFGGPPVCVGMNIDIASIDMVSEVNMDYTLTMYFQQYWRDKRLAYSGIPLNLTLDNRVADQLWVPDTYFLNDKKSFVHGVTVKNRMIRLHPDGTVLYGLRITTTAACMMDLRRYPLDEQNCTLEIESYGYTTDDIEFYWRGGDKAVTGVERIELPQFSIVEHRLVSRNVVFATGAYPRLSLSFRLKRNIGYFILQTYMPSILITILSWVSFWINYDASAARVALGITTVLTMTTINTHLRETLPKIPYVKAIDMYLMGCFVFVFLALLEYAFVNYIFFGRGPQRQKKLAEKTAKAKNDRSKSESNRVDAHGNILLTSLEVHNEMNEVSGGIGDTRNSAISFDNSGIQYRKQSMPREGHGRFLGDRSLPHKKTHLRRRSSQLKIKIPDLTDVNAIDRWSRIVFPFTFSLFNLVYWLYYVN
T1 sequence (P34903 whole entry): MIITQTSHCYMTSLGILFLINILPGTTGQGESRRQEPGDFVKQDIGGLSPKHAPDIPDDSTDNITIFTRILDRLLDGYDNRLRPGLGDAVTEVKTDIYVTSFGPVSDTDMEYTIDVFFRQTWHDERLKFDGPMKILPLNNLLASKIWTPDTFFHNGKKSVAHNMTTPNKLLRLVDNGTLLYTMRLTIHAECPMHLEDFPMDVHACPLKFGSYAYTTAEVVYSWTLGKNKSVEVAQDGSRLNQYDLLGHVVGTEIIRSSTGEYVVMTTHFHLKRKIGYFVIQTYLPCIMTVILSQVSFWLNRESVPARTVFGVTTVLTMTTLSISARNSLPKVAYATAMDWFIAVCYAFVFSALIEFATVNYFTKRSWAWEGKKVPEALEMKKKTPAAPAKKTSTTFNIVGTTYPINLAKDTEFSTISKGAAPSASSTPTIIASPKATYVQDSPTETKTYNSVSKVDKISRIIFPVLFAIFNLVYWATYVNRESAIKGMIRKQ
Outline: (§1)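 Radioligand displacement of [3H]Ro 15-1788 from recombinant human GABA-A receptor subtypes. Ki values are the mean of at least two independent determinations, with SEM given where at least three were performed.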

[2] = molecular target: T2, GABA-A receptor; alpha-2/beta-3/gamma-2 (Homo sapiens, UniProt P18507+P28472+P47869); test: Displacement of [3H]-Ro- 15-1788 from human GABA-A alpha-2-beta-3-gamma-2 receptor subunits expressed in Xenopus oocytes; type: cell-based, Oocyte; outline: as §1
T2 sequence (P18507 whole entry): T1 sequence (P18507 whole entry)
T2 sequence (P28472 whole entry): T1 sequence (P28472 whole entry)
T2 sequence (P47869 whole entry): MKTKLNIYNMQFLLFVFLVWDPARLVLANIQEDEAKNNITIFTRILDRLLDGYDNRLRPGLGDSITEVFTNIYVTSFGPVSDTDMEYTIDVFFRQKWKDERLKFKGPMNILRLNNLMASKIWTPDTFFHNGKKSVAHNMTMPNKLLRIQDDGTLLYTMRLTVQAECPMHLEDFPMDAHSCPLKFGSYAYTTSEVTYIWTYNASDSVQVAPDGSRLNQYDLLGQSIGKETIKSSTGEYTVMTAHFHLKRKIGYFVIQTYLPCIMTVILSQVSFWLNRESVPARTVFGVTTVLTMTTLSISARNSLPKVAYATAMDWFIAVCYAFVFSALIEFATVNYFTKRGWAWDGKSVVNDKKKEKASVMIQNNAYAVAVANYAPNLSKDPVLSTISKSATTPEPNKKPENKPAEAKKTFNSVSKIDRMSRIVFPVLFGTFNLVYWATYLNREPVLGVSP

[3] = molecular target: GABA-A receptor; alpha-3/beta-3/gamma-2 (Homo sapiens) (UniProt P18507+P28472+P34903); test: Percentage modulation of submaximal (EC20) response to GABA in Xenopus oocytes expressing human GABA-A alpha-3-beta-3-gamma-2 subunits; type: cell-based; details: Oocyte; also: test concentration or dose not given here
Outline: (§2)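 Two-electrode voltage clamp on Xenopus laevis oocytes transiently expressing human GABA-A receptor subtypes. Modulation of the submaximal GABA (EC20) ion current is expressed as a percentage. Values are the arithmetic mean ± SEM from at least three independent cells.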

[4] = molecular target: GABA-A receptor; alpha-1/beta-3/gamma-2 (Homo sapiens) (UniProt P14867+P18507+P28472); test: Percentage modulation of submaximal (EC20) response to GABA in Xenopus oocytes expressing human GABA-A alpha-1-beta-3-gamma-2 subunits; type: cell-based; details: Oocyte; outline: as §2; also: test concentration or dose not given here
[5] = molecular target: T3, GABA-A receptor; alpha-1/beta-3/gamma-2 (Homo sapiens, UniProt P14867+P18507+P28472); test: Displacement of [3H]-Ro- 15-1788 from human GABA-A alpha-1-beta-3-gamma-2 receptor subunits expressed in Xenopus oocytes; type: cell-based, Oocyte
T3 sequence (P14867 whole entry): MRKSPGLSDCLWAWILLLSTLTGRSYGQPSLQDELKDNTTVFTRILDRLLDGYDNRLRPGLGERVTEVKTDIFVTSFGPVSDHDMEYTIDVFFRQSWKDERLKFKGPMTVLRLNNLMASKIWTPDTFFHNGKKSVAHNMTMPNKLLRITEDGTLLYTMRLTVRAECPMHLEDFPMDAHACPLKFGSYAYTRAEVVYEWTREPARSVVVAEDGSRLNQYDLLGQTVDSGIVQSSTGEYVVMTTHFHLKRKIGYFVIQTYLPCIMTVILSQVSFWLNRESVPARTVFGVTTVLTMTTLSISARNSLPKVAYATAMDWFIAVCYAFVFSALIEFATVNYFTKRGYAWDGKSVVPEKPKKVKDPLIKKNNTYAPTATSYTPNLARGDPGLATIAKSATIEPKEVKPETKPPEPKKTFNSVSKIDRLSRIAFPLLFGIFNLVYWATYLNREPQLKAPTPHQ
T3 sequence (P18507 whole entry): T1 sequence (P18507 whole entry)
T3 sequence (P28472 whole entry): T1 sequence (P28472 whole entry)
Outline: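 Radioligand binding to recombinant human GABA-A receptor subtypes, measuring displacement of [3H]Ro 15-1788. Ki values are the mean of at least two independent determinations, with SEM given where at least three were performed.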

[6] = molecular target: GABA-A receptor; alpha-5/beta-3/gamma-2 (Homo sapiens) (UniProt P18507+P28472+P31644); test: Percentage modulation of submaximal (EC20) response to GABA in Xenopus oocytes expressing human GABA-A alpha-5-beta-3-gamma-2 subunits; type: cell-based; details: Oocyte; outline: as §2; also: test concentration or dose not given here
[7] = molecular target: T4, GABA-A receptor; alpha-5/beta-3/gamma-2 (Homo sapiens, UniProt P18507+P28472+P31644); test: Displacement of [3H]-Ro- 15-1788 from human GABA-A alpha-5-beta-3-gamma-2 receptor subunits expressed in Xenopus oocytes; type: cell-based, Oocyte; outline: as §1
T4 sequence (P18507 whole entry): T1 sequence (P18507 whole entry)
T4 sequence (P28472 whole entry): T1 sequence (P28472 whole entry)
T4 sequence (P31644 whole entry): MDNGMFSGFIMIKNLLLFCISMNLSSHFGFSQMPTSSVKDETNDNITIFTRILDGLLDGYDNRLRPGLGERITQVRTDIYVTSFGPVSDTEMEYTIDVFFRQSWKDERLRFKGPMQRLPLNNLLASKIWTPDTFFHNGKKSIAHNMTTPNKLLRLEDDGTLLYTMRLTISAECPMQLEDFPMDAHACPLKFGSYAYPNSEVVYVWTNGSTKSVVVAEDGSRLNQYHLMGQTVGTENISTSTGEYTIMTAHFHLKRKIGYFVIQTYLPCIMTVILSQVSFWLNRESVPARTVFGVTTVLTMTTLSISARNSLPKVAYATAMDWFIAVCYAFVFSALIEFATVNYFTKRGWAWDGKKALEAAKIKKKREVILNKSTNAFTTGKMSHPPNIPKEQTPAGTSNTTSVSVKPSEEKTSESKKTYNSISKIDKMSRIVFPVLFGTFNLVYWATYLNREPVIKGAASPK

[8] = molecular target: GABA-A receptor; alpha-2/beta-3/gamma-2 (Homo sapiens) (UniProt P18507+P28472+P47869); test: Percentage modulation of submaximal (EC20) response to GABA in Xenopus oocytes expressing human GABA-A alpha-2-beta-3-gamma-2 subunits; type: cell-based; details: Oocyte; outline: as §2; also: test concentration or dose not given here

SMILES | Ki [1] [nM] | Ki [2] [nM] | Efficacy [3] [%] | Efficacy [4] [%] | Ki [5] [nM] | Efficacy [6] [%] | Ki [7] [nM] | Efficacy [8] [%]
Cc1cc(-c2nnc3c4ccccc4c(OCc4cnnn4C)nn23)no1 | 5.2 | 2.8 | -6 | -8 | 4.2 | -33 | 2 | -25
Cc1cc(-c2nnc3c4ccccc4c(OCc4cnn(C)n4)nn23)no1 | 0.8 | 0.64 | -3 | -5 | 1.3 | -35 | 0.87 | 9
CCc1c(C(=O)OC)ncc2[nH]c3cc(OC)c(OC)cc3c12 | 10 | 11 | -52 | -36 | 16 | -52 | 2.3 | -34
CNC1=Nc2ccc(Cl)cc2C(c2ccccc2)=[N+]([O-])C1 |  |  | 173 | 165 |  |  |  | 101
Cc1cc(-c2nnc3c4ccccc4c(OCc4ccccn4)nn23)no1 | 0.96 | 1.5 | -4 | -2 | 0.93 | -46 | 0.62 | 
Cc1cccc(COc2nn3c(-c4cc(C)on4)nnc3c3c2C2CCC3CC2)n1 | 41 | 86 | -1 |  | 280 | -29 | 4.6 | 15
Cc1cccc(COc2nn3c(-c4ccsc4)nnc3c3c2C2CCC3CC2)n1 | 48 | 110 | 38 | 17 | 270 |  | 3.7 | 9
Cc1cc(-c2nnc3c4ccccc4c(OCc4cn(C)nn4)nn23)no1 | 0.61 | 0.58 | 4 | -4 | 0.88 | -29 | 0.66 | 12
Cc1cccc(COc2nn3c(-c4cc(C)on4)nnc3c3ccccc23)n1 | 1.3 | 1.6 |  |  | 0.88 | -15 | 0.79 | 
Cc1cccc(COc2nn3c(-c4nc(C)no4)nnc3c3c2C2CCC3CC2)n1 | 7.6 | 17 | -21 | -15 | 74 | -35 | 1.1 | -10
Cc1cccc(COc2nn3c(-c4ccoc4)nnc3c3c2C2CCC3CC2)n1 | 40 | 63 | -4 |  | 250 | -24 | 3.1 | -6
Cc1cccc(COc2nn3c(-c4ccccc4)nnc3c3c2C2CCC3CC2)n1 | 25 | 46 |  |  | 170 | 15 | 2.9 | 
